Screens (PubChem BioAssay)
Shown are actives, neighbours in structure and some others; about 3.5% of the full set was active somewhere.
RGS4 inh = inhibitors of human RGS4. actives 0.45% (n = 310,000). B-score at 10 µM. HEK293 M3R/RGS4 inducible, Fluo-4 calcium flux; active compounds read high; triggered by carbachol at its EC20. P49798. AID 463165;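 active means B-score, a plate-corrected calcium signal, over three deviations above library mean, with baseline fluorescence within five deviations of library mean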;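 further: RGS4 expression induced by doxycycline in cells with stable M3 receptor; B-score is computed from the integrated fluorescence ratio over baseline after carbachol; higher B-score means a larger calcium signal and so more RGS4 inhibition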
Target sequence (P49798 whole entry, looked up): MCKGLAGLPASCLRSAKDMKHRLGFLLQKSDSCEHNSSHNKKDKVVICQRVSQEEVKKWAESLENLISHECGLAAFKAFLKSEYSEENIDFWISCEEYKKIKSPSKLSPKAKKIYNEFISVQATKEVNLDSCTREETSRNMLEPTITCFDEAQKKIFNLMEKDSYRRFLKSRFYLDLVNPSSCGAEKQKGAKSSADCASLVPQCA
MrgX1 ag = agonists of human MrgX1 receptor; Q96LB2; MrgX1-HEK293 cells, Fluo-4 calcium fluorescence, agonist mode; active compounds read high; B-score at 10 µM; actives 0.44% (n = 310,000); AID 588627;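 active means calcium response B-score plate-corrected fluorescence ratio at least 3 library SD, with starting fluorescence B-score inside 5 SD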
Target sequence (Q96LB2 whole entry, looked up): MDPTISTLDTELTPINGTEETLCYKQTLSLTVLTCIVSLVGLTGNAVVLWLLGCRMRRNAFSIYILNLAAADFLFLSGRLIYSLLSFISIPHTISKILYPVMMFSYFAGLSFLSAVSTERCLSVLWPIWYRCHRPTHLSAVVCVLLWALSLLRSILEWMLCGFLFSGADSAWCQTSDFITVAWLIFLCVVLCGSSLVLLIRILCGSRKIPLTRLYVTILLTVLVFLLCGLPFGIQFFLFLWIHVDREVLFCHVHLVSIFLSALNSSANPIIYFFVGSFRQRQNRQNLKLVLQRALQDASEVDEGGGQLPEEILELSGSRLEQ
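Material: MrgX1-expressing HEK293 cells; input: 15,000 cells per well; doses: test compound given as first of three sequential additions; schedule: overnight plating before 1 h dye loading; technique: Fluo-4 NW calcium-flux fluorescence, kinetic read; evaluation: baseline-normalised fluorescence change ratio, B-scored; control set: plate-wise positive and negative controls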
MrgX1 antagonist = blocks BAM8-22 activation of human MrgX1 receptor; Q96LB2; MRGX1-HEK293 calcium flux, Fluo-4, BAM8-22 antagonism; active compounds read low; B-score at 10 µM; actives 1.3% (n = 310,000);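 active means calcium-response B-score plate-corrected more than 3 library SD below zero, starting fluorescence within 5 deviations, no agonist response on first addition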;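 further: peak minus trough fluorescence over baseline after final BAM8-22 challenge near maximal dose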
MrgX1 PAM = allosterically activates human MrgX1 receptor signaling | MrgX1-HEK293, Fluo-4 calcium flux, FDSS; active compounds read high | AID 588675 | B-score at 10 µM | Q96LB2 | actives 0.63% (n = 310,000);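 active means plate-corrected calcium response at least 3 library SD above typical, normal starting fluorescence, not activating the receptor alone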;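 further: compound read alongside a low EC10 to EC30 dose of BAM8-22 agonist; peak minus trough fluorescence over baseline measured at the second addition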
RGS4 pot = potentiators or activators of RGS4. HEK293 M3R/inducible RGS4, carbachol calcium flux Fluo4; active compounds read low. actives 0.92% (n = 310,000). B-score at 10 µM;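 active means B-score of the integrated calcium signal more than 4 SD below the library mean, with starting fluorescence not abnormally high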;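 further: negative B-score means reduced calcium response which marks RGS4 activation or potentiation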
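Test system: HEK293 cells with stable M3R and inducible RGS4; also added: carbachol at ECmax as muscarinic agonist stimulus; schedule: dye loading 30 min 37 °C, buffer rest 30 min RT; technique: kinetic calcium fluorescence imaging with Fluo4-AM dye, 2 µM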
RGS4 block valid = validation of RGS4 inhibitors; shares compounds with RGS4 inh; HEK293 M3R/RGS4, carbachol calcium Fluo-4 fluorescence; carbachol added at its EC20; 0 = buffer wells, 100 = carbachol control; actives 65% (n = 1,700); calcium response, % at 10 µM;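 active means duplicate-averaged calcium response above the buffer-only control mean plus 5 SD of those controls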;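 further: integrated fluorescence ratio F max minus min over baseline F0; higher response in RGS4-induced cells means RGS4 inhibition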
M3R Ca ctr = counter-screen for RGS4 inhibitors: effect in non-induced cells; shares compounds with RGS4 inh; HEK293 M3R non-induced, carbachol calcium Fluo-4; submaximal (EC20) carbachol stimulus; buffer wells 0%, carbachol control wells 100%; activity (percent), % at 10 µM; actives 20% (n = 1,900); call rule not given here;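 further: RGS4 induction absent so cells express M3R without RGS4; higher means more calcium signal and flags a non-specific hit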
M3R basal Ca ctr = signal in non-induced cells without carbachol, RGS4 inhibitor counter-screen. HEK293 M3R/RGS4 non-induced, Fluo-4 calcium, no carbachol; normalised: buffer wells 0%, carbachol wells 100%. calcium response (agonist-mode artifact), % at 10 µM. shares compounds with RGS4 inh. actives 22% (n = 1,900). AID 493001;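 active means duplicate-averaged calcium rise in uninduced cells above buffer wells' mean plus 5 SD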
MrgX1 ag confirm = reconfirmed activator of human MrgX1 receptor signaling | shares compounds with MrgX1 ag | MrgX1-HEK293, Fluo-4 calcium fluorescence, FDSS | activation, % at 10 µM | actives 78% (n = 600);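 active means calcium signal rise, corrected for plate position, at least 3 library SD high, with starting brightness within 5 such deviations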
MrgX1 allo conf = human MrgX1 positive allosteric modulation, re-confirmation; actives 13% (n = 1,200); activation (ratio percentage), % at 10 µM; MrgX1-HEK293, Fluo-4 calcium fluorescence, FDSS; shares compounds with MrgX1 PAM; AID 602413;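 active means ratio at least 3 SD above the weak peptide control, stable starting fluorescence, no direct agonism earlier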;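 further: compound followed by low BAM8-22 agonist challenge near EC20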
MrgX1 antag conf = confirmation of human MrgX1 receptor antagonists; MrgX1-HEK293, BAM8-22 calcium flux, Fluo-4; active compounds read low; remaining BAM8-22 calcium response % of control (active compounds read low), % at 10 µM; shares compounds with MrgX1 antagonist; actives 19% (n = 2,300);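 active means remaining agonist calcium response no higher than 100% minus 3 SD of agonist-only control wells, with starting fluorescence near control levels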;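 further: agonist BAM8-22 given at a near maximal EC90 to ECmax level; peak minus minimum fluorescence divided by baseline after agonist addition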
HEK293 Ca flux = counter-screen for MrgX1 antagonists: effect in parental HEK293 cells; shares compounds with MrgX1 antagonist; Fluo-4 calcium fluorescence, FDSS; fluorescence ratio F(max-min)/F0 at 10 µM; actives 2% (n = 4,000);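 active means duplicate-averaged calcium fluorescence ratio at least three times the standard deviation of buffer wells, a nonspecific response in parental cells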
HEK293 Ca counter = MrgX1 allosteric activator counter-screen hit in parental HEK293 cells. shares compounds with MrgX1 antagonist. parental HEK293 calcium flux, Fluo-4 fluorescence ratio; active compounds read high. fluorescence ratio F(max-min)/F0 at 10 µM. actives 0.4% (n = 4,000). AID 624114;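 active means calcium fluorescence ratio, averaged over duplicates, at least 3 SD of the buffer-well ratio, meaning a nonspecific response in receptor-free cells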;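 further: untransfected parental HEK293 lacking MrgX1 used as counterscreen for MrgX1 allosteric activators; fluorescence change taken during the second addition on a kinetic imager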
HEK293 Ca cntr2 = activity in parental HEK293 cells lacking MrgX1 receptor; shares compounds with MrgX1 antagonist; Fluo-4 calcium fluorescence (FDSS); active compounds read high; fluorescence ratio F(max-min)/F0 at 10 µM; actives 8.7% (n = 4,000); AID 624115;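 active means calcium fluorescence ratio at least three times the spread of buffer wells, meaning a non-specific response in parental cells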
An asterisk follows results filed as active; i = inactive; x = no result given.

SMILES	RGS4 inh	MrgX1 ag	MrgX1 antagonist	MrgX1 PAM	RGS4 pot	RGS4 block valid	M3R Ca ctr	M3R basal Ca ctr	MrgX1 ag confirm	HEK293 Ca flux	HEK293 Ca counter	HEK293 Ca cntr2	others
COc1cccc(N=C2CC(C)(C)CC(=O)/C2=C(/O)c2ccccc2)c1	i	i	i	i	i	x	x	x	x	x	x	x
Cc1ccc(OCCSc2nc3ccccc3n2CC(=O)O)c(C(C)C)c1	i	i	i	i	i	x	x	x	x	x	x	x
CC(C)CN(C(=O)c1ccco1)c1nc2ccccc2s1	i	i	i	i	i	x	x	x	x	x	x	x
CCOC(=O)c1c(C)n(-c2ccc(C)cc2)c2c(C(C(C)=O)C(=O)O)c(Br)c(O)c(O)c12 (stereo not drawn)	i	i	i	i	i	x	x	x	x	x	x	x
COc1ccc(C2C(C#N)=C(N)Oc3cc(O)ccc32)cc1Cl (stereo not drawn)	6.75*	48.9*	i	i	i	20.0%*	43.0%*	40.0%*	i	i	i	i
CCOc1ccc(-c2c(C(=O)N/N=C/c3ccc(C)cc3)nnn2-c2nonc2N)cc1	i	i	i	i	i	i	i	i	x	x	x	x
COc1ccc(OC)c(NC(=O)Nc2c(O)ccc3ccccc23)c1	i	28.9*	i	i	i	x	x	x	i	i	i	i
COc1ccc(C(=O)CCS(=O)(=O)c2ccc(F)cc2)cc1OC	35.5*	31.2*	i	i	i	168.0%*	28.5%*	15.0%*	140.9%*	i	i	i
CC1(C(=O)NC(=S)NNC(=O)c2ccncc2)CCCCC1	i	86.7*	i	i	i	x	x	x	488.6%*	i	i	101*
O=C(NCc1ccccc1)c1ccc2c(=O)n3c(nc2c1)CCCCC3	i	i	i	i	i	x	x	x	x	x	x	x
CC(=O)NCc1ccc(C(=O)CCl)cc1	6.69*	34.7*	i	i	i	40.0%*	i	9.5%*	196.7%*	i	i	i
Cc1cc(C)cc(NC(=O)N2CCN(C/C=C/c3ccccc3)CC2)c1	i	i	i	i	i	x	x	x	x	x	x	x
CCc1ccc(-c2csc3ncn(Cc4ccc(C(=O)O)cc4)c(=O)c23)cc1	i	31.4*	i	i	i	x	x	x	148.8%*	i	i	i
COc1ccc(C2=Nn3c(nnc3-c3ccncc3)SC2)cc1OC	5.15*	i	i	8.17*	i	9.0%*	i	i	x	i	i	i	MrgX1 allo conf=i
Cc1cc(NCc2ccccc2)nc(N2CCOCC2)n1	i	i	i	i	i	x	x	x	x	x	x	x
COc1cccc(C(=O)OCC(=O)NC(C)CCc2ccccc2)c1O (stereo not drawn)	i	i	i	i	i	x	x	x	x	x	x	x
CC1CCCCN1S(=O)(=O)c1ccc(C(=O)Nc2nnc(-c3ccccc3Cl)o2)cc1 (stereo not drawn)	i	40.5*	i	i	i	x	x	x	322.8%*	i	i	62.7*
O=C(CCN1CCc2ccccc2CC1)c1ccc2c(c1)OCCO2	13.3*	38.4*	i	i	i	19.5%*	i	26.5%*	135.9%*	i	i	i
Cc1ccc(NS(=O)(=O)c2ccc(C(=O)N3CC(C)OC(C)C3)cc2)cc1 (stereo not drawn)	i	28.9*	i	i	i	x	x	x	151.4%*	i	i	i
O=C(/C=C/c1ccccc1)NC(=S)NNC(=O)Cc1cccs1	i	71.3*	i	i	i	x	x	x	262.1%*	i	i	73*
CCn1c(=O)c(C(=O)CN2CCN(S(=O)(=O)c3ccccc3)CC2)c(N)n(Cc2ccccc2)c1=O	i	27.4*	i	i	i	x	x	x	187.8%*	i	i	i
COC(=O)[C@@]1(Cc2ccc(OC)cc2)[C@H]2c3cc(C(=O)N(C)C)n(Cc4c(CO)[nH]cc(C)c4=O)c3C[C@H]2CN1C(=O)c1ccccc1	i	i	i	i	i	x	x	x	x	x	x	x
COc1ccc(C(=O)CCN2CCc3cc(OC)c(OC)cc3C2)cc1	i	42.5*	i	i	i	x	i	8.5%*	i	i	i	i
CCc1ccc(C2c3[nH]c4ccccc4c3CCN2C(=O)c2cc[n+]([O-])cc2)cc1 (stereo not drawn)	i	i	i	i	i	x	x	x	x	x	x	x
COc1ccc(CS(=O)(=O)/C(Cl)=C(/Cl)C(=O)Nc2ccc(OC)nc2)cc1	12.7*	46.8*	i	i	i	57.0%*	32.0%*	12.0%*	191.0%*	i	i	i
COc1cc(C2(c3ccc(O)c(OC)c3)C(=O)Nc3c(C)cc(Br)cc32)ccc1O	11.5*	i	-4.6*	i	i	43.0%*	i	25.0%*	x	i	i	i	MrgX1 antag conf=83.1%*
CCn1c2ccccc2c2cc(NC(=O)CSc3nnc(-c4ccccc4OC)n3N)ccc21	i	i	i	i	i	x	i	i	x	x	x	x
Cc1c(Cl)ccc2c1NC(=O)[C@]21N[C@@H](Cc2ccccc2)[C@H]2C(=O)N(c3ccc(F)cc3)C(=O)[C@H]21	4.89*	26.6*	i	i	i	27.0%*	i	20.0%*	i	i	i	i
